Hck Nef HTS – inhibitors of human Hck kinase activated by Nef. Recombinant Hck-YEEI plus Nef, Z-Lyte FRET kinase assay. P08631. 220,000 compounds, 0.68% hits. inhibition, % at 20 µM;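 active means Hck-Nef kinase inhibition above about 50%, limit read from the data; inactive means inhibition below that limit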;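 further: 0% = DMSO with Hck plus Nef and 100% = Hck alone without Nef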
Target sequence (P08631 whole entry, looked up): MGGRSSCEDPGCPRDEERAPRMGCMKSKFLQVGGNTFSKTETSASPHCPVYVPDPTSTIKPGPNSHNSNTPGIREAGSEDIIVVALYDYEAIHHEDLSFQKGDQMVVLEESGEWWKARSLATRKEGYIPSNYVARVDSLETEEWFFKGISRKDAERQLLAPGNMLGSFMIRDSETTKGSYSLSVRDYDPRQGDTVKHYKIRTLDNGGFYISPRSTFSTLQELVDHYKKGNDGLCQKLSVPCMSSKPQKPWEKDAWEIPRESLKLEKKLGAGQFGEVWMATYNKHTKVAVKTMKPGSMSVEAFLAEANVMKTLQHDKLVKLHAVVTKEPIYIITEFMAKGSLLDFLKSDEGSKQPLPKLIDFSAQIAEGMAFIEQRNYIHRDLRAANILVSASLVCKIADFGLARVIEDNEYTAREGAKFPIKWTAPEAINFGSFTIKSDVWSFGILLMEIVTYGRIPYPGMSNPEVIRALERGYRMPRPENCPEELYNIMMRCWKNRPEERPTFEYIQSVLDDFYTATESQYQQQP
Runt-SMMHC FRET – blocks binding of human RUNX1 Runt domain to CBFb-SMMHC; Q01196+Q13951; Cerulean-Runt/Venus-CBFb-SMMHC FRET ratio 530/480, 1 h; inhibition, % at 20 µM; 220,000 compounds, 0.74% hits; AID 1434;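 active means mean inhibition across duplicate retests at 20 µM reaching about 50%, limit read from the data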;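 further: 0% = DMSO wells and 100% = wells with excess untagged CBFb-SMMHC; inhibitors lower the FRET ratio by blocking Runt binding to CBFb-SMMHC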
Runt-CBFb FRET – Runt domain-CBFb interaction inhibition | Q01196+Q13951 | Cerulean-Runt/Venus-CBFb FRET ratio 530/480, 1 h | inhibition, % at 20 µM | 220,000 compounds, 0.46% hits;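 active means inhibition over about 50% at 20 µM in the single-dose screen, limit read from the data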;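 further: 0% = DMSO wells and 100% = excess unlabeled CBFb competitor control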
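Measured by: fluorescence energy transfer, 422 nm excitation, 530/480 nm emission; Assay system: Cerulean-Runt domain; Medium: Tris pH 7.5 buffer with BSA; Measure: loss of energy transfer signal; Controls: 5 µM unlabeled CBFb as full-inhibition high control; Incubation: protein complex preformed 1 h, compound exposure 1 h, room temperature, dark.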
RanGTP-Impb inh – disruptors of Ran-importin-beta complex formation – biochemical, FRET, CFP-Ran, YFP-importin-beta, homogeneous, primary screen | cell-free CFP-Ran/YFP-importin-beta FRET ratio | inhibition, % (test concentration not listed) | 300,000 compounds, 1.1% hits | AID 2216;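 active means more than half of the replicate wells show a fall in the fluorescence ratio signal beyond about 16%, limit read from the data, passing the limit was not always enough; inconclusive means exactly half of the replicate wells pass the set limit; inactive means fewer than half of replicates pass the limit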;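 further: 0% = DMSO wells and 100% = Ran loaded with GDP instead of GTP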
* = called active by the depositor; u = inconclusive; x = no result given. Rows were chosen to be rich in hits. Some 1.9% of all compounds tested hit in one or more screens of this group.

SMILES	Hck Nef HTS	Runt-SMMHC FRET	Runt-CBFb FRET	RanGTP-Impb inh
Cn1c(CCc2nc3ccccc3[nH]2)nnc1SCC#N	19	x	x	8
COCCN1CC(=O)N2C(c3cccc(OC)c3)c3[nH]c4ccccc4c3C[C@H]2C1=O (stereo partly specified)	x	x	x	3
CCCC(=O)Nc1cc(C(=O)N(C)CC(OC)OC)ccc1S(=O)(=O)c1ccc(C)cc1	x	x	x	-2
CCOC(=O)/C(=C/c1ccc(N2CCC(c3ccccc3)=N2)cc1)C(C)=O	-25	79*	5	-2
O=c1[nH]c2ccccc2nc1/C=C/c1ccccc1	4	88*	45	61*
CCCCCCOC(=O)C(C#N)c1nc2ccccc2nc1N1CCCCC1 (stereo unspecified)	0	-31	-8	31*
CC(OC(=O)c1cccc(-n2cnnn2)c1)C(=O)NCc1ccccc1 (stereo unspecified)	x	x	x	-3
CCCc1nn2c(N)c(/C=C3\C=Nc4ccccc43)c(=O)nc2s1	24	-23	4	-11
COc1cc(NS(=O)(=O)c2c(C)oc3c(F)c(F)c(F)c(F)c23)cc(OC)c1OC	x	x	x	5
CN1CCc2c(sc(NC(=O)Cc3ccccc3)c2C(N)=O)C1	x	x	x	134*
CNC(=O)c1c(NC(=O)c2ccc(S(=O)(=O)N3CCCc4ccccc43)cc2)sc2c1CCN(C)C2	31	-48	-262	28*
COC(=O)C1=CN(CC2CCCO2)C=C(C(=O)OC)C1c1ccsc1 (stereo unspecified)	49	134*	88*	11
CCC(C)(C)n1nnnc1C(c1cc2cc3c(cc2[nH]c1=O)OCO3)N1CCN(C)CC1 (stereo unspecified)	4	66*	40	3
CC1(C)Cc2c(sc(N)c2C#N)C(C)(C)N1	29	17	8	3
N=c1c(S(=O)(=O)c2ccc(Cl)cc2)cc2c(=O)n3ccccc3nc2n1C1CCCC1	x	x	x	132*
COCCn1c(N)c(C#N)c2nc3ccccc3nc21	26	57*	108*	71*
COc1ccccc1C(=O)COC(=O)c1cc(=O)[nH]c2ccccc12	x	x	x	3
O=C1Nc2ccccc2C1=Nc1ccc(S(=O)(=O)Nc2nccs2)cc1	67*	1	0	-1
Cc1ccc(-c2nc(NCCCO)c3ccccc3n2)cc1	x	x	x	8
Cc1ccc2nc3c(cc2c1)c(NC(=O)C1CCCO1)nn3CC(C)C (stereo unspecified)	16	59*	41	71*
Cn1ccnc1C(O)c1ccccc1 (stereo unspecified)	-5	1	2	6
Cc1ccc(NC(=O)CSc2nc3ccccc3c(=O)n2CC2CCCO2)cc1 (stereo unspecified)	x	x	x	-2
CCCCn1c(CCNC(=O)c2cccs2)nc2ccccc21	6	-5	1	u
CCOc1ccc2nc3cc(NCc4ccc(OC)cc4)ccc3c(N)c2c1	x	x	x	27*
CCOC(=O)C1=C(C)N=c2s/c(=C3\C(=O)Nc4ccccc43)c(=O)n2C1c1ccc2c(c1)OCO2 (stereo unspecified)	2	-4	16	-2
SMILES	Hck Nef HTS	Runt-SMMHC FRET	Runt-CBFb FRET	RanGTP-Impb inh
COc1ccc2nc(-c3ccco3)c(-c3ccco3)nc2c1	1	-22	6	54*
COc1ccc(NCc2ccsc2)cc1	x	x	x	-1
Cc1c(Cl)cccc1Nc1ncccc1C(=O)OCC(O)CO (stereo unspecified)	17	-4	2	19*
CCOc1ccc(NS(=O)(=O)c2cc3c4c(c2)C(C)C(=O)N4CCC3)cc1 (stereo unspecified)	x	x	x	5
CC(=O)Oc1cc2oc(=O)c3c(c2cc1Cl)CCC3	111*	178*	81*	11
C=CCC1CCC/C(=N\NS(=O)(=O)c2ccc(C)cc2)C1 (stereo unspecified)	x	x	x	2
CCOc1ccc(C(=O)Nc2cccc(C(C)=O)c2)cc1[N+](=O)[O-]	20	3	-1	2
O=C(Cc1c(F)cccc1Cl)N1CCN(S(=O)(=O)c2cccc(F)c2)CC1	x	x	x	4
NC1=NS(=O)(=O)NC1c1ccc(F)cc1 (stereo unspecified)	18	-1	2	-3
Cc1ccccc1NC(=O)CN1C(=O)S/C(=C\c2ccc(-c3cc(C(=O)O)ccc3C)o2)C1=O	29	18	11	-106
CN1CC=C2C(C#N)=C(N)C(C#N)(C#N)C(c3ccsc3)C2C1 (stereo unspecified)	12	80*	66*	65*
COc1cc(CC(NC(C)=O)C(=O)NC2CCN(C(=O)Nc3ccccc3C)CC2)cc(OC)c1 (stereo unspecified)	x	x	x	-3
CC1CCN(Cc2nnnn2CCCC(=O)NCCc2cnn(C)c2)CC1	x	x	x	-1
O=C(O)c1ccc2c3c(cccc13)C(=O)N(c1ccccc1)C2=O	19	120	-1	u
Cc1cc2c3c(ccc(C)c3n1)N=CN2c1ccccc1	2	60*	65*	92*
COCCCn1c(N)c(-c2nc3ccccc3n2C)c2nc3ccccc3nc21	-5	-60	-16	-32
COc1ccc(C2=NOC(C(=O)N3CCN(C(=O)c4ccco4)CC3)C2)cc1OC (stereo unspecified)	x	x	x	8
N=c1c(S(=O)(=O)c2ccc(Cl)cc2)cc2c(=O)n3ccccc3nc2n1CC1CCCO1 (stereo unspecified)	x	x	x	112*
Cc1cc(NC(=O)c2ccc(S(=O)(=O)N3CCOCC3)cc2)no1	21	-1	0	0
CCN(CC)c1cc(C)c(C#N)c2nc3ccccc3n12	-55	90*	55*	32*
COc1ccccc1N1CCN(CC(O)COc2c(OC)cccc2OC)CC1 (stereo unspecified)	-2	1	-1	24*
COc1ccc(F)cc1S(=O)(=O)Nc1ccncc1	x	x	x	6
N=c1c(C(=O)NCc2ccc(F)cc2)cc2c(=O)n3ccccc3nc2n1CC1CCCO1 (stereo unspecified)	145*	60*	10	199*
O=C(CCc1ccccc1)NNc1cc(N2CCCCC2)nc(N2CCCCC2)n1	1	-7	-5	71*
COc1cccc(CSc2ccc(S(=O)(=O)N3CCOCC3)cc2C(=O)NCC2CCCO2)c1OC (stereo unspecified)	0	2	-2	7
SMILES	Hck Nef HTS	Runt-SMMHC FRET	Runt-CBFb FRET	RanGTP-Impb inh
Brc1ccc(-c2cn3nc4c(nc3n2)CCCC4)cc1	2	-6	4	61*
O=S(=O)(Nc1nc2ccccc2nc1N1CCN(c2ccccn2)CC1)c1ccc(Cl)cc1	11	104*	34	x
C[C@]12C=CC(=O)C=C1CC[C@@H]1C2=CC[C@]2(C)[C@@H](C(=O)CN3CCN(c4cc(N5CCCC5)nc(N5CCCC5)n4)CC3)CC[C@@H]12	x	x	x	65*
N#C/C(=C(/O)CCCl)c1ccccn1	14	92*	49	21*
Cc1onc(-c2c(Cl)cccc2Cl)c1C(=O)N=C(N)N1CC(C)OC(C)C1 (stereo unspecified)	10	1	2	1
O=C(NCc1ccco1)c1cnn2c1NC(c1ccccc1)CC2C(F)(F)F (stereo unspecified)	1	-7	-2	-5
COc1ccc(CCn2c(N)c(C(=O)NCc3ccco3)c3nc4ccccc4nc32)cc1OC	35	25	8	39*
COc1ccc(/C=C2\CCCc3c2nc2ccccc2c3C(=O)O)cc1OC	-9	81*	12	37*
CCCCC1=CC2=C(c3ccco3)C(=O)C(C)(OC(=O)c3ccc(OC)cc3)C(=O)C2=CN1C1CCCCC1 (stereo unspecified)	30	-53	0	-12

Compound activity (PubChem)
